Source: ChEMBL document CHEMBL3352791, “Thioaryl naphthylmethanone oxime ether analogs as novel anticancer agents” (J Med Chem, 2014)
The source made the active and inactive calls. No cut-off for these calls is given here.

Tests used:
[1] = target: Epidermal growth factor receptor (Homo sapiens) (UniProt P00533); experiment: Inhibition of EGF-induced EGFR phosphorylation at Tyr992 in human MDA-MB-231 cells at 1 uM by ELISA; type: cell-based
[2] = target: cAMP and cAMP-inhibited cGMP 3',5'-cyclic phosphodiesterase 10A (Homo sapiens) (UniProt Q9Y233); experiment: Inhibition of PDE10A1 (unknown origin) activity at 1 to 10 uM
cAMP and cAMP-inhibited cGMP 3',5'-cyclic phosphodiesterase 10A (Homo sapiens), sequence (Q9Y233 whole entry): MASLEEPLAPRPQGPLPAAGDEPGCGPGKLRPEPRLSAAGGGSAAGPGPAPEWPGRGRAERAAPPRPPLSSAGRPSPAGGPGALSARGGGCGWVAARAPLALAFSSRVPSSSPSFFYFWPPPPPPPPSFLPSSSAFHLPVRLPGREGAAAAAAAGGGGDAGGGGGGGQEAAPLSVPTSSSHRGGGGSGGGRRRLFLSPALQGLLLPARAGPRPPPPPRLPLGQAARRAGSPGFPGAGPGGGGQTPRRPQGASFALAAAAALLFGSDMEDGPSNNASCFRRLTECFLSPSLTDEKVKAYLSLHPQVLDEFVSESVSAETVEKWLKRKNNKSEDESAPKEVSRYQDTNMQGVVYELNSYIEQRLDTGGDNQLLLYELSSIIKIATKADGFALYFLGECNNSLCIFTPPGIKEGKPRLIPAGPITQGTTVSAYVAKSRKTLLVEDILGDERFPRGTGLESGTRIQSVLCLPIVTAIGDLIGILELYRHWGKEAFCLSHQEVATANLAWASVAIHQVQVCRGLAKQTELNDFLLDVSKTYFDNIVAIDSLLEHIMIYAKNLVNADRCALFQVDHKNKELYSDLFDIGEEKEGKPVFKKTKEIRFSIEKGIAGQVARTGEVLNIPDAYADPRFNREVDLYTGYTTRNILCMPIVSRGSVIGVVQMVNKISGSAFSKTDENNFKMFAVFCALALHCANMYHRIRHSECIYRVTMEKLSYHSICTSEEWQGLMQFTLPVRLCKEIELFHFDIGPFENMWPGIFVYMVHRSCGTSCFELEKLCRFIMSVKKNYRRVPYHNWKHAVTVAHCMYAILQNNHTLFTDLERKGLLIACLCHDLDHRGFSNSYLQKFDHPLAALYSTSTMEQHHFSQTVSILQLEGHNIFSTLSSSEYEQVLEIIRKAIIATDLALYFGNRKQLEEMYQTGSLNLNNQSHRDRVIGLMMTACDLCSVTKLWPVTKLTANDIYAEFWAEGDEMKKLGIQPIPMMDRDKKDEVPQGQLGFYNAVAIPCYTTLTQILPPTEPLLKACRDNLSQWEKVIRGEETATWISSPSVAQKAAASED

[3] = target: Epidermal growth factor receptor (Homo sapiens) (UniProt P00533); experiment: Inhibition of EGF-induced EGFR phosphorylation at Tyr992 in human MCF7 cells at 1 uM by ELISA; type: cell-based
MCF7 [4] = experiment: Inhibition of TGFbeta expression in human MCF7 cells at 5 uM by ELISA; type: functional, cell-based
[5] = tested on: Mast/stem cell growth factor receptor Kit (Homo sapiens), P10721 [D816G]; experiment: Inhibition of cKit D816G mutant (unknown origin) at 10 uM
Mast/stem cell growth factor receptor Kit (Homo sapiens), P10721 [D816G], sequence (P10721 whole entry D816G): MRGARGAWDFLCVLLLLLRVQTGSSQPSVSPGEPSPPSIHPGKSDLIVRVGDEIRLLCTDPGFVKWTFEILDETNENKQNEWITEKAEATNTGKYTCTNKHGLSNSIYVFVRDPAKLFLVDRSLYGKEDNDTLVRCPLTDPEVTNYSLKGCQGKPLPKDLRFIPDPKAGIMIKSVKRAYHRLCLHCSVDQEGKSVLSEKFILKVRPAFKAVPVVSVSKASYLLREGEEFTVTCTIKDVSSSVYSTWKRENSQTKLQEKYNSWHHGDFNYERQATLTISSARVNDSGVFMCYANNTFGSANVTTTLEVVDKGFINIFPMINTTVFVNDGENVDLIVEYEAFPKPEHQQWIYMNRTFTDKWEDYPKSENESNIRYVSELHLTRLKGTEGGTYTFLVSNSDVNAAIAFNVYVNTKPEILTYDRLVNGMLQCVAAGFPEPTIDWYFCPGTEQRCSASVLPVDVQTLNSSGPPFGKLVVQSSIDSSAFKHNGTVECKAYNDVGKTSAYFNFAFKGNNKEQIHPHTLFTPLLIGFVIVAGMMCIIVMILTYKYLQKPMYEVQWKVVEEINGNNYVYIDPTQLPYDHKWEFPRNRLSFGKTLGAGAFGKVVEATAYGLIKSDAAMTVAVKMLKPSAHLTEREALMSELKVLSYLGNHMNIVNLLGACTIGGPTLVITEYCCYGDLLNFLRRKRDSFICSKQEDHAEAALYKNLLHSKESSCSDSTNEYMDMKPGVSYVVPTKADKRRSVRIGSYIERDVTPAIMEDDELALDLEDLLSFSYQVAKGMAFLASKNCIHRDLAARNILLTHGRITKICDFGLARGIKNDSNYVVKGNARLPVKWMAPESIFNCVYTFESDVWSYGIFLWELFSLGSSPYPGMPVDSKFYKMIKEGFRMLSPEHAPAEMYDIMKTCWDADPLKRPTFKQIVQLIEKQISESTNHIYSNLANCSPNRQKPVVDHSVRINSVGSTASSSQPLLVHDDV
Procedure, shortened: (§1)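 Cell-free kinase profiling was run as a standard 33P-ATP-based in vitro kinase assay.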

[6] = target: Ribosomal protein S6 kinase beta-1 (Homo sapiens) (UniProt P23443); experiment: Inhibition of p70S6K (unknown origin) at 10 uM; procedure, shortened: as §1
Ribosomal protein S6 kinase beta-1 (Homo sapiens), sequence (P23443 whole entry, looked up): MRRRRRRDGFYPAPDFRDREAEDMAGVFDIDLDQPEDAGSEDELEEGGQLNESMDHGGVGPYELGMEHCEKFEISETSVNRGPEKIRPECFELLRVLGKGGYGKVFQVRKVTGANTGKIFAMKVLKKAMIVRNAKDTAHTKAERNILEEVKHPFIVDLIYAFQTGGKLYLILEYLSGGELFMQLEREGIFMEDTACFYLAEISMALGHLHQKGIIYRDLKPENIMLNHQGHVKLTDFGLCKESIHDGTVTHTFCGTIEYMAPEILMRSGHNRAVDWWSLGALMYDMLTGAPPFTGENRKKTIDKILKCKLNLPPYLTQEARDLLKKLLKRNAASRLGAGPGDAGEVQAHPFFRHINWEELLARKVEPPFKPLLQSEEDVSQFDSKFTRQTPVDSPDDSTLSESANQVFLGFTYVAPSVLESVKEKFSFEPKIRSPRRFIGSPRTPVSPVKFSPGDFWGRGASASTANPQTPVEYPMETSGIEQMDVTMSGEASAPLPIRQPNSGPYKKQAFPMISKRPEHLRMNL

MCF7 [7] = experiment: Antiproliferative activity against human […] cells assessed as absence of growth recovery treated > 5 uM for 24 hrs followed by maintained in drug free medium for 72 hrs by MTT assay; type: functional, cell-based
MDA-MB-231 [8] = experiment: Inhibition of VEGF expression in human MDA-MB-231 cells at 5 uM by ELISA; type: functional, cell-based
MDA-MB-231 [9] = experiment: Inhibition of basal cell migration in human MDA-MB-231 cells assessed as […] at 1 uM after 24 hrs by wound healing assay; type: functional, cell-based
MDA-MB-231 [10] = experiment: Induction of cAMP level in human MDA-MB-231 cells at 0.1 to 25 uM; type: functional, cell-based
Procedure, shortened: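 MDA-MB-231 cells serum-starved for 4 h, treated with 500μM IBMX for 30 min, then exposed to compound for a further 30 min. Cellular cAMP read by HTRF kit.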

[11] = target: cGMP-specific 3',5'-cyclic phosphodiesterase (Canis lupus familiaris) (UniProt O77746); experiment: Inhibition of PDE5 CAT (unknown origin) activity at 1 to 10 uM; details: Homo sapiens
Procedure, shortened: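 Recombinant PDE isoform activity was read by fluorescence polarization. A binding reagent complexes with the nucleotide monophosphate that the phosphodiesterase generates from cAMP/cGMP, and this raises the polarization of the labelled substrate. Reference standards were PDE1A3 10µM IBMX, PDE2A3 1nM BAY 60-7550, PDE3CAT 1µM cilostazol, PDE4CAT rolipram, PDE5CAT 0.1µM sildenafil, PDE7A […], PDE8A1 10µM BRL-50481, PDE9A1 1µM SB 36216 and PDE11A1 dipyridamole.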

[12] = target: T1, Signal transducer and activator of transcription 1-alpha/beta (Homo sapiens) (UniProt P42224); experiment: Inhibition of EGF-induced STAT1 phosphorylation in human MDA-MB-231 cells at 1 uM by ELISA; type: cell-based
T1 sequence (whole entry): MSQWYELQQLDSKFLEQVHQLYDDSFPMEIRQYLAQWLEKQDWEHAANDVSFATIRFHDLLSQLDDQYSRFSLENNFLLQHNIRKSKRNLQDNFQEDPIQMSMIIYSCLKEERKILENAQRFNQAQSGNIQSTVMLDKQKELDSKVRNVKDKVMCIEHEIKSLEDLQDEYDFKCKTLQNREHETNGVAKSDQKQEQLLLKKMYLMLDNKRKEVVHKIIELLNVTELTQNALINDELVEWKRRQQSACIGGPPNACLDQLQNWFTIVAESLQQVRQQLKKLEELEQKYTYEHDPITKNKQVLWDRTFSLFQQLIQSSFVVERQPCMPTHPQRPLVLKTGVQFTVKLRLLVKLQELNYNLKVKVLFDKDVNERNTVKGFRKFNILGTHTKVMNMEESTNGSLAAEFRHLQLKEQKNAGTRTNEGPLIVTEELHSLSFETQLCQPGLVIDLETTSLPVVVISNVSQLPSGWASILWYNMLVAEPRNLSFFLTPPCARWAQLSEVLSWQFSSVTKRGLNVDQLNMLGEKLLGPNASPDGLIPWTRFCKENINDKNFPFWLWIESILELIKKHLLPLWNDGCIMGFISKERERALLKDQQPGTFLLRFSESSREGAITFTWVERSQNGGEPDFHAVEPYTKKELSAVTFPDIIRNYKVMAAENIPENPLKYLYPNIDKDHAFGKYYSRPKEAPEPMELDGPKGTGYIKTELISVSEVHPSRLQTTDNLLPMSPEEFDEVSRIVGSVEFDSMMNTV

[13] = target: Phosphodiesterase 6 (Homo sapiens) (UniProt Q13956+P18545+P35913+O43924+P16499+P51160); experiment: Inhibition of PDE6AB (unknown origin) activity at 1 to 10 uM; type: protein assay
Procedure, shortened: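 PDE6AB activity was measured by radiometric assay, a modification of the Thompson and Appleman two-step method. Sildenafil 1µM served as reference standard.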

MDA-MB-231 [14] = experiment: Inhibition of cell migration in human MDA-MB-231 cells assessed as […] at 1 uM after 24 hrs by wound healing assay; type: functional, cell-based
[15] = target: Epidermal growth factor receptor (Homo sapiens) (UniProt P00533); experiment: Inhibition of EGF-induced EGFR2 phosphorylation in human MDA-MB-231 cells at 1 uM by ELISA; type: cell-based
Procedure, shortened: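 MDA-MB-231 cells pretreated 1 h in serum-free medium, then EGF-stimulated for 15 min and lysed. Equal lysate protein (Bradford) assayed by ELISA kits for p-EGFR (Tyr1068, Tyr845, Tyr1173) and p-HER2. Absorbance read at 450 nm, normalized to total EGFR or HER2.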

MDA-MB-231 [16] = experiment: Cell cycle arrest in human […] cells assessed as accumulation at G1 phase at 5 uM by propidium iodide staining by FACS analysis (reference value: 63.74%); type: functional
MDA-MB-231 [17] = experiment: Cell cycle arrest in human […] cells assessed as accumulation at subG1 phase at 7.5 uM by propidium iodide staining by FACS analysis (reference value: 0.3%); type: functional
MCF7 [18] = experiment: Cell cycle arrest in human […] cells assessed as accumulation at G2 phase at 2.5 uM by propidium iodide staining by FACS analysis (reference value: 10.96%); type: functional
[19] = Antiproliferative activity against mouse NIH/3T3 cells after 24 hrs by MTT assay; type: functional, cell-based; details: NIH3T3, 24 h
Procedure, shortened: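 MTT viability: cells seeded at 1×10^4 per well in DMEM with 10% FBS, left to adhere overnight, then serum-starved 4 h. Compounds were given at a range of doses, with 0.1% DMSO vehicle as control. EC50 was taken from dose-response curves spanning 100nM-50µM. Data are mean ± SEM from at least three independent experiments.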

MCF7 [20] = experiment: Cell cycle arrest in human […] cells assessed as accumulation at G2 phase at 5 uM by propidium iodide staining by FACS analysis (reference value: 10.96%); type: functional
in vitro = details: human, MCF10A cells versus

Epidermal growth factor receptor (Homo sapiens), sequence (P00533 whole entry): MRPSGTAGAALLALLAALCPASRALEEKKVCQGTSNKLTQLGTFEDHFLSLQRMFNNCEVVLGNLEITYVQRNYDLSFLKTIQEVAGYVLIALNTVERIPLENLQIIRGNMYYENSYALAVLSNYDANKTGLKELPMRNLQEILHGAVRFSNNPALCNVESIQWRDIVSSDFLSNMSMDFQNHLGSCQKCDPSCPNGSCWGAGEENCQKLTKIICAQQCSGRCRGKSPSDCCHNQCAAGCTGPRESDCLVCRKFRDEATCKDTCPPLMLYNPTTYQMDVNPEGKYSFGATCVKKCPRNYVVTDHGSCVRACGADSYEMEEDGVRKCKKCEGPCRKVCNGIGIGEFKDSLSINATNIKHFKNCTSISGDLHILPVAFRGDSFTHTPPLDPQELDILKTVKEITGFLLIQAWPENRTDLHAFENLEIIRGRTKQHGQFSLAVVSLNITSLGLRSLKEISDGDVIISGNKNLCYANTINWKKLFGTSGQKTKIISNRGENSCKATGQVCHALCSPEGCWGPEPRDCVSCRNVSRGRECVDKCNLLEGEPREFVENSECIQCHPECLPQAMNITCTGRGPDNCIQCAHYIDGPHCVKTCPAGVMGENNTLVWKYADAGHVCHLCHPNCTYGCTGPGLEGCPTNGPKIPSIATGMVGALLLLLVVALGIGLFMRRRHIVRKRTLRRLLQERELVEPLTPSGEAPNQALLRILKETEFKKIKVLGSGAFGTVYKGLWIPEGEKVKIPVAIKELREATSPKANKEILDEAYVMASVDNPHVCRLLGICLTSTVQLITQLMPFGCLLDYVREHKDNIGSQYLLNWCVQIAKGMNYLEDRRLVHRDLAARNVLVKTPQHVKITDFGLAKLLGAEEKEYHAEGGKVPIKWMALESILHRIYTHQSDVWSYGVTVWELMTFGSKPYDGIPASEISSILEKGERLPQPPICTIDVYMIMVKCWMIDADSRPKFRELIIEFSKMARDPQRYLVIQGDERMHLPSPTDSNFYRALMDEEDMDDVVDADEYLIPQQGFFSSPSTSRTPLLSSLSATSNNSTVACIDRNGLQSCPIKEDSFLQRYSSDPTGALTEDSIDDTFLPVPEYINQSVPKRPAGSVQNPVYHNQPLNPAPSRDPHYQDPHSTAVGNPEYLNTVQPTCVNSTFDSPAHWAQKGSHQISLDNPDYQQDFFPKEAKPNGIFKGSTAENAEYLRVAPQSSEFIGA

## CCN(CC)CCO/N=C(\c1ccc(SC)cc1)c1cccc2ccccc12
[1]
  inhibition: Active
[2]
  inhibition: inactive
[3]
  inhibition: Active
MCF7 [4]
  inhibition: inactive
[5]
  inhibition: inactive
[6]
  inhibition: inactive
MCF7 [7]
  Activity: Active
MDA-MB-231 [8]
  inhibition: inactive
MDA-MB-231 [9]
  inhibition: Active
MDA-MB-231 [10]
  Activity: Active
[11]
  inhibition: inactive
[12]
  inhibition: inactive
[13]
  inhibition: inactive
MDA-MB-231 [14]
  inhibition: Active
[15]
  inhibition: Active

## CCN(CC)CCO/N=C(\c1ccc(SC)cc1)c1cccc2ccccc12.O=C(O)C(=O)O
MDA-MB-231 [16]
  Activity: 88%
MDA-MB-231 [17]
  Activity: 0.8%
MCF7 [18]
  Activity: 12.46%
[19]
  IC50: > 20 µM
MCF7 [20]
  Activity: 11.48%
In vitro
  selectivity ratio: 16.6
